Test results from ChEMBL document CHEMBL3856209, “Novel pyrazolopyridine derivatives as potential angiogenesis inhibitors: Synthesis, biological evaluation and transcriptome-based mechanistic analysis” (Eur J Med Chem, 2016).
Calls of active or inactive are those of the source.

Experiments:
HUVEC [1] = assay: Effect on RHOB gene expression in serum-starved HUVEC after 24 hrs by microarray analysis relative to control; assay type: functional, Homo sapiens
HUVEC [2] = assay: Effect on ASPM gene expression in serum-starved HUVEC after 6 hrs by microarray analysis relative to control; assay type: functional, Homo sapiens
Outline: (§1)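 Serum-starved confluent HUVEC treated with 2 μM compound or DMSO in 2.5% FBS for 6 h or 24 h; RNA hybridized to Illumina Human-HT12 arrays. Data background-corrected, vst-transformed and rsn-normalized. Differential probes called by moderated paired t-test (limma) at p < 0.05 and log2 fold change >|0.5| vs DMSO.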

HUVEC [3] = assay: Effect on ELMOD1 gene expression in serum-starved HUVEC after 24 hrs by microarray analysis relative to control; assay type: functional, Homo sapiens
Outline: (§2)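 Confluent, serum-starved HUVEC (pooled from 3–5 donors, passage ≤4) treated with 2 μM compound or vehicle with 2.5% FBS for 6 h or 24 h. Total RNA hybridized to Illumina Human-HT12 arrays. Data were background-corrected, vst-transformed and rsn-normalized. Hits called by moderated paired t-test versus DMSO-treated cells, p < 0.05 and log2 fold change >|0.5|.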

HUVEC [4] = assay: Effect on HINT3 gene expression in serum-starved HUVEC after 6 hrs by microarray analysis relative to control; assay type: functional, Homo sapiens; outline: as §2
HUVEC [5] = assay: Effect on EMCN gene expression in serum-starved HUVEC after 6 hrs by microarray analysis relative to control; assay type: functional, Homo sapiens
Outline: (§3)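 Confluent serum-starved HUVEC (primary, pooled from 3–5 donors, passage ≤4) treated with 2 μM compound or DMSO vehicle in 2.5% FBS for 6 h or 24 h. Total RNA hybridized to Illumina Human-HT12 arrays, background-corrected, vst-transformed and rsn-normalized. Differential expression versus DMSO by moderated paired t-test (p < 0.05, |log2 fold change| > 0.5).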

HUVEC [6] = assay: Effect on EMCN gene expression in serum-starved HUVEC after 24 hrs by microarray analysis relative to control; assay type: functional, Homo sapiens; outline: as §3
HUVEC [7] = assay: Effect on KRT18P55 gene expression in serum-starved HUVEC after 6 hrs by microarray analysis relative to control; assay type: functional, Homo sapiens
Outline: (§4)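 Serum-starved confluent HUVEC (pooled from 3–5 donors, passage ≤4) were treated with 2 μM compound or vehicle in 2.5% FBS for 6 h or 24 h, and total RNA was isolated. Hybridization was on Illumina Human-HT12. Data were processed with bgAdjust, vst and rsn normalization. Changes versus DMSO were called by moderated paired t-test at p < 0.05 and |log2 fold change| > 0.5.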

HUVEC [8] = assay: Effect on CYBA gene expression in serum-starved HUVEC after 6 hrs by microarray analysis relative to control; assay type: functional, Homo sapiens; outline: as §3
HUVEC [9] = assay: Effect on CYTL1 gene expression in serum-starved HUVEC after 24 hrs by microarray analysis relative to control; assay type: functional, Homo sapiens
Outline: (§5)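 Serum-starved confluent HUVEC (primary, pooled from 3–5 donors, passage ≤4) treated with 2 μM test compound or DMSO vehicle (working dilutions ≤0.1% v/v) in presence of 2.5% FBS for 6 h or 24 h; total RNA hybridized to Illumina Human-HT12 arrays; background correction, vst, rsn normalization; moderated paired t-test versus DMSO, thresholds p < 0.05 and log2 fold change >|0.5|.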

HUVEC [10] = assay: Effect on LSS gene expression in serum-starved HUVEC after 24 hrs by microarray analysis relative to control; assay type: functional, Homo sapiens; outline: as §4
HUVEC [11] = assay: Effect on FABP4 gene expression in serum-starved HUVEC after 6 hrs by microarray analysis relative to control; assay type: functional, Homo sapiens; outline: as §3
HUVEC [12] = assay: Effect on EGR1 gene expression in serum-starved HUVEC after 24 hrs by microarray analysis relative to control; assay type: functional, Homo sapiens; outline: as §2
HUVEC [13] = assay: Effect on HLA-DRB4 gene expression in serum-starved HUVEC after 24 hrs by microarray analysis relative to control; assay type: functional, Homo sapiens
HUVEC [14] = assay: Effect on DKK1 gene expression in serum-starved HUVEC after 6 hrs by microarray analysis relative to control; assay type: functional, Homo sapiens; outline: as §3
HUVEC [15] = assay: Effect on HECW2 gene expression in serum-starved HUVEC after 6 hrs by microarray analysis relative to control; assay type: functional, Homo sapiens; outline: as §2
HUVEC [16] = assay: Effect on PLA2G4C gene expression in serum-starved HUVEC after 6 hrs by microarray analysis relative to control; assay type: functional, Homo sapiens; outline: as §4
HUVEC [17] = assay: Effect on PRR11 gene expression in serum-starved HUVEC after 6 hrs by microarray analysis relative to control; assay type: functional, Homo sapiens; outline: as §4
HUVEC [18] = assay: Effect on CD46 gene expression in serum-starved HUVEC after 6 hrs by microarray analysis relative to control; assay type: functional, Homo sapiens; outline: as §1
HUVEC [19] = assay: Effect on HAVCR2 gene expression in serum-starved HUVEC after 6 hrs by microarray analysis relative to control; assay type: functional, Homo sapiens; outline: as §3
HUVEC [20] = assay: Effect on TK1 gene expression in serum-starved HUVEC after 6 hrs by microarray analysis relative to control; assay type: functional, Homo sapiens
HUVEC [21] = assay: Effect on COL8A1 gene expression in serum-starved HUVEC after 6 hrs by microarray analysis relative to control; assay type: functional, Homo sapiens; outline: as §2
[22] = Downregulation of HMOX1 gene expression in serum-starved HUVEC at 2 uM after 24 hrs by qRT-PCR analysis; assay type: functional, cell-based; conditions: Homo sapiens
Outline: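 Serum-starved confluent HUVEC treated with 2 μM compound or vehicle in 2.5% FBS for 24 h. Total RNA isolated and qRT-PCR run in triplicate (95 °C 5 min; 40 cycles of 95 °C 5 s, 58 °C 20 s, 72 °C 5 s), normalized to RPS18S. Fold change vs control, n = 3.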

HUVEC [23] = assay: Effect on ABCA1 gene expression in serum-starved HUVEC after 6 hrs by microarray analysis relative to control; assay type: functional, Homo sapiens; outline: as §3
HUVEC [24] = assay: Effect on ANKRD1 gene expression in serum-starved HUVEC after 24 hrs by microarray analysis relative to control; assay type: functional, Homo sapiens; outline: as §1
HUVEC [25] = assay: Effect on CCL8 gene expression in serum-starved HUVEC after 24 hrs by microarray analysis relative to control; assay type: functional, Homo sapiens; outline: as §3
HUVEC [26] = assay: Effect on ACLY gene expression in serum-starved HUVEC after 6 hrs by microarray analysis relative to control; assay type: functional, Homo sapiens; outline: as §1
HUVEC [27] = assay: Effect on TM4SF18 gene expression in serum-starved HUVEC after 24 hrs by microarray analysis relative to control; assay type: functional, Homo sapiens
HUVEC [28] = assay: Effect on CDCA5 gene expression in serum-starved HUVEC after 6 hrs by microarray analysis relative to control; assay type: functional, Homo sapiens; outline: as §1
HUVEC [29] = assay: Effect on MVD gene expression in serum-starved HUVEC after 24 hrs by microarray analysis relative to control; assay type: functional, Homo sapiens; outline: as §4
HUVEC [30] = assay: Effect on UHRF1 gene expression in serum-starved HUVEC after 6 hrs by microarray analysis relative to control; assay type: functional, Homo sapiens
HUVEC [31] = assay: Effect on KIF4A gene expression in serum-starved HUVEC after 24 hrs by microarray analysis relative to control; assay type: functional, Homo sapiens; outline: as §4
HUVEC [32] = assay: Effect on CDCA8 gene expression in serum-starved HUVEC after 24 hrs by microarray analysis relative to control; assay type: functional, Homo sapiens; outline: as §5
HUVEC [33] = assay: Effect on LDLR gene expression in serum-starved HUVEC after 6 hrs by microarray analysis relative to control; assay type: functional, Homo sapiens; outline: as §4
HUVEC [34] = assay: Effect on GRPEL2 gene expression in serum-starved HUVEC after 6 hrs by microarray analysis relative to control; assay type: functional, Homo sapiens; outline: as §2
HUVEC [35] = assay: Effect on MVD gene expression in serum-starved HUVEC after 6 hrs by microarray analysis relative to control; assay type: functional, Homo sapiens; outline: as §4
HUVEC [36] = assay: Effect on IL1RL1 gene expression in serum-starved HUVEC after 24 hrs by microarray analysis relative to control; assay type: functional, Homo sapiens

Structure (SMILES): COc1ccc(Cn2nc(-c3ccccc3)c3cc(Cl)nc(N4CCNCC4)c32)cc1
- log2FC (HUVEC [1]): 0.5108
- fold change (FC) (HUVEC [2]): 0.1684
- log2FC (HUVEC [3]): -0.514

Structure (SMILES): COc1ccc(Cn2nc(-c3ccccc3)c3cc(Nc4ccc(N5CCN(C)CC5)cc4)nc(N4CCNCC4)c32)cc1
- log2FC (HUVEC [4]): -0.0444

Structure (SMILES): COc1ccc(Cn2nc(-c3ccccc3)c3cc(Nc4ccc(N5CCN(C)CC5)cc4)nc(N4CCN(C)CC4)c32)cc1
- fold change (FC) (HUVEC [5]): 0.2035
- fold change (FC) (HUVEC [6]): 0.5299
- log2FC (HUVEC [7]): -0.0175
- fold change (FC) (HUVEC [8]): 0.1437
- fold change (FC) (HUVEC [9]): 0.5166
- log2FC (HUVEC [10]): 1.6178
- fold change (FC) (HUVEC [11]): 0.3036
- log2FC (HUVEC [12]): 0.5707
- log2FC (HUVEC [13]): -0.7509
- fold change (FC) (HUVEC [14]): 0.1994
- fold change (FC) (HUVEC [15]): 0.4559
- fold change (FC) (HUVEC [16]): 0.3857
- log2FC (HUVEC [17]): 0.0749
- fold change (FC) (HUVEC [18]): 0.3593
- fold change (FC) (HUVEC [19]): 0.9139
- log2FC (HUVEC [20]): -0.2736
- fold change (FC) (HUVEC [21]): 0.2137
- Activity [22]: Active
- fold change (FC) (HUVEC [23]): 0.0783
- log2FC (HUVEC [24]): 0.2203
- fold change (FC) (HUVEC [25]): -0.7427
- fold change (FC) (HUVEC [26]): 0.4312
- log2FC (HUVEC [27]): 0.5978
- fold change (FC) (HUVEC [28]): 0.0694
- log2FC (HUVEC [29]): 1.3802
- fold change (FC) (HUVEC [30]): 0.012
- log2FC (HUVEC [31]): -0.5756
- fold change (FC) (HUVEC [32]): -0.8847
- fold change (FC) (HUVEC [33]): 0.9404
- fold change (FC) (HUVEC [34]): 0.2207
- fold change (FC) (HUVEC [35]): 0.3962
- fold change (FC) (HUVEC [36]): -0.5903
